SMILES strings stand for the structures.

In data set [1] the test system is Mus musculus. The data set can be described thus: In vivo anticonvulsant effect of DMCM-induced clonic seizures in mice at 15 mg/kg intraperitoneal dose expressed as effective dose. Format: functional. Particulars: ip. The gist of the method: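 Mice; test compound given ip. Clonic seizures induced with DMCM at 15 mg/kg ip. Inhibition of clonic seizures scored by observation, and ED50 expressed in mg/kg.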

A short description of data set [2]: In vitro inhibition of [3H]GABA uptake in rat synaptosomes. Format: functional, subcellular, Brain. The gist of the method:
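Rat forebrain homogenized in ice-cold 0.32 M sucrose, spun 10 min at 600g at 4 °C, and the pellet resuspended in pH 7.4 Na/K/Ca/Mg phosphate-glucose buffer. Synaptosomes (0.1 mg protein) preincubated with test substance 8 min at 30 °C. [3H]GABA (final 0.9 nM) plus unlabeled GABA (final 0.9 nM) then added for a further 8 min, followed by filtration. Uptake in the presence of 500 μM nipecotic acid subtracted. IC50 is the mean of 3–7 determinations ± SE.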

Data set [3] is filed under the species Mus musculus. The data set can be described thus: Anticonvulsant effect of DMCM-induced seizures in mice expressed as effective dose.
Data set [4] can be described thus: Lipophilicity measured as partition between octanol and pH 7.4 buffer. Format: physicochemical. To be noted: octanol/pH 7.4 buffer.

Usually ED50 stands for the dose at which the effect has come halfway, by size or by number of responders. Read a low ED50 as an effect at a small dose. For orientation: IC50 means the point on the concentration scale where inhibition reaches its midpoint. A high value points to lower potency. Regarding `Cl.Cn1cccc1/C(=C\CCN1CCC=C(C(=O)O)C1)c1ccccc1`, the 50% effect level in the data set on Mus musculus [1] (ED50) was put at a dose of 1.8 mg/kg. In addition, the concentration for half-maximal inhibition (IC50) in data set [2] came to 130 nM.
In data set [2], `Cc1ccsc1/C(=C\CCN1CCC[C@@H](C(=O)O)C1)c1cccs1` had a half-maximal inhibitory concentration (IC50) of 690 nM.
`Cc1ccsc1C(=CCCN1CCCC(C(=O)O)C1)c1sccc1C.Cl` (configuration not stated) came in with a 50% effective dose (ED50) in the data set on Mus musculus [1] of 2.6 mg/kg. The compound further registered an IC50 in data set [2] of 87 nM.
`Cc1ccccc1C(=CCCN1CCC[C@H](C(=O)O)C1)c1ccccc1C.Cl`: the ED50 with Mus musculus [1] was determined as 1.3 mg/kg.
The same measure, in the same setting: the value for `Cc1ccccc1/C(=C/CCN1CCC[C@H](C(=O)O)C1)c1sccc1C.Cl` was 1.2 mg/kg.
The compound `Cc1ccsc1/C(=C\CCN1CCC[C@H](C(=O)O)C1)c1c(C)cccc1C` yielded an IC50 in data set [2] of 247 nM.
As for `Cc1ccsc1/C(=C\CCN1CCC[C@H](C(=O)O)C1)c1cccs1.Cl`, the ED50 in the data set on Mus musculus [1] amounted to 2.5 mg/kg. The compound also returned an IC50 in data set [2] of 60 nM.
The compound `Cc1ccc(/C(=C/CCN2CCC[C@H](C(=O)O)C2)c2sccc2C)c(C)c1` displayed an IC50 in data set [2] of 264 nM. That is a sub-micromolar value.
Same read-out and setting: the value for `O=C(O)C1CCCN(CCOC(c2ccccc2)c2ccccc2)C1` (configuration not stated) was 1370 nM.
`Cc1ccccc1/C(=C/CCN1CCC=C(C(=O)O)C1)c1sccc1C.Cl` returned an ED50 with Mus musculus [1] of 1.9 mg/kg. It took 130 nM to reach half-maximal inhibition in data set [2] (IC50).
In the case of `Cc1ccsc1C(=CCCN1CCC=C(C(=O)O)C1)c1sccc1C.Cl`, the ED50 in the data set with Mus musculus [1] stood at 1.8 mg/kg. Also, in data set [2], the IC50 is 138 nM.
In the case of `COc1ccc(C(OCCN2CCCC(C(=O)O)C2)c2ccc(OC)cc2)cc1` (configuration not stated), the IC50 in data set [2] is more than 3000 nM.
`Cl.O=C(O)C1CCCN(CCC=C(c2ccccc2)c2ccccc2)C1` (configuration not stated) registered a median effective dose (ED50) in the data set with Mus musculus [1] of 3.1 mg/kg. Besides, in data set [2], the half-maximal inhibitory concentration (IC50) came to 330 nM.
As for `Cc1ccsc1/C(=C\CCN1CCCC(C(=O)O)C1)c1ccccc1` (configuration not stated), the IC50 in data set [2] came to 290 nM.
As for `Cc1ccsc1/C(=C\CCN1CCC=C(C(=O)O)C1)c1cccs1.Cl`, the median effective dose (ED50) in the data set with Mus musculus [1] was found to be 2.1 mg/kg. For the same compound, in data set [2], the IC50 came to 112 nM.
In the case of `O=C(O)[C@H]1CCCN(CCC=C2c3ccccc3-c3ccccc32)C1`, the IC50 in data set [2] turned out to be 1920 nM.
The same measure, in the same setting: in the case of `Cc1cc(Cl)ccc1/C(=C/CCN1CCC=C(C(=O)O)C1)c1sccc1C` it was 300 nM.
Compound `Cc1ccccc1C(OCCN1CCCC(C(=O)O)C1)c1ccccc1C` (configuration not stated) came in with a half-maximal inhibitory concentration (IC50) in data set [2] of 388 nM.
In data set [2], `O=C(O)C1=CCCN(CC/C=C(/c2ccccc2)c2cccs2)C1` registered an IC50 of 265 nM.
Still for that read-out and setting: in the case of `Cc1ccsc1/C(=C\CCN1CCC=C(C(=O)O)C1)c1ccc(Cl)cc1Cl` it was 320 nM.
The same measure, in the same setting: in the case of `Cc1ccsc1/C(=C\CCN1CCC=C(C(=O)O)C1)c1cc(Cl)cc(Cl)c1` it was 1860 nM.
On the same count and under the same terms, the value for `Cc1ccsc1/C(=C\CCN1CCC=C(C(=O)O)C1)c1ccc(Cl)cc1` was 848 nM; that for `O=C(O)C1CCCN(CCC=C(c2cccs2)c2cccs2)C1` (configuration not stated) was 256 nM.
The compound `Cl.O=C(O)C1=CCCN(CCC=C(c2ccccc2)c2ccccc2)C1` showed an ED50 with Mus musculus [1] of 3.6 mg/kg. The compound also showed an IC50 in data set [2] of 341 nM.
`Cc1ccsc1C(=CCCN1CCC[C@H](C(=O)O)C1)c1sccc1C` registered an IC50 in data set [2] of 218 nM.
`CN1C(=O)CN=C(c2ccccc2)c2cc(Cl)ccc21` [DIAZEPAM] came in with a 50% effective dose (ED50) in the data set listed under Mus musculus [3] of 2.5 mg/kg.
A word on the logD: it is the decadic logarithm of the distribution of all forms, ionised or not, between an organic phase and buffer at a given pH. Low readings indicate lower lipophilicity, high ones higher lipophilicity. For the compound `Cc1ccsc1C(=CCCN1CCC[C@@H](C(=O)O)C1)c1sccc1C.Cl` [TIAGABINE HYDROCHLORIDE], in the data set on Mus musculus [1], it took a dose of 1.2 mg/kg to reach the 50% effect level (ED50). Moreover, it took 67 nM to reach half-maximal inhibition in data set [2] (IC50). This compound came in with a logD in data set [4] of 1.59.

For the origin of these results see ChEMBL document CHEMBL1126711, “The synthesis of novel GABA uptake inhibitors. 1. Elucidation of the structure-activity studies leading to the choice of (R)-1-[4,4-bis(3-methyl-2-thienyl)-3-butenyl]-3-piperidinecarboxylic acid (tiagabine) as an anticonvulsant drug candidate” (J Med Chem, 1993).
